Tests used:
[1] = Oral bioavailability in BCRP knockout Sprague-Dawley rat at 10 mg/kg by LC-MS/MS analysis; type: ADME, organism-based; details: in vivo
Summary of the method: (§1)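 Male Sprague-Dawley rats (knockout or wild type matched for age and weight), femoral artery and vein cannulated, at least 2 days recovery. Crossover design: IV bolus 1 mg/kg on day 0 (saline with 0.2 M equivalents HCl), oral gavage 10 mg/kg on day 3 (water with 0.2 M equivalents HCl). Arterial plasma sampled to 24 h (Mdr1a oral arm to 4 h). Analysed by LC-MS/MS and noncompartmental analysis.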

[2] = Oral bioavailability in MDR1A knockout Sprague-Dawley rat at 10 mg/kg by LC-MS/MS analysis; type: ADME, organism-based; details: in vivo; summary of the method: as §1
[3] = Half life in MRP2 knockout Sprague-Dawley rat at 10 mg/kg, po by LC-MS/MS analysis; type: ADME, organism-based; design: dose 10 mg/kg, route oral; details: in vivo; summary of the method: as §1
[4] = Volume of distribution at steady state in MDR1A knockout Sprague-Dawley rat at 1 mg/kg, iv by LC-MS/MS analysis; type: ADME, organism-based; design: dose 1 mg/kg, route intravenous; details: in vivo, read-out: Vdss; summary of the method: as §1
in vivo [5] = details: Sprague-Dawley, rat, plasma, po, 10 mg/kg
[6] = Half life in wild-type Sprague-Dawley rat at 1 mg/kg, iv by LC-MS/MS analysis; type: ADME, organism-based; design: dose 1 mg/kg, route intravenous; details: in vivo; summary of the method: as §1
in vivo [7] = details: Sprague-Dawley, rat, plasma, po, 10 mg/kg; remark: listed apart in the source
Rattus norvegicus [8] = experiment: Toxicity in MDR1A knockout Sprague-Dawley rat assessed as lacrimation at 10 mg/kg, po after 1 to 2 hrs; type: organism-based; design: dose 10 mg/kg, route oral; details: in vivo
Summary of the method: (§2)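 Independent veterinary staff recorded clinical central signs. After oral dosing, animals were observed 1–2 h post-dose and again at 4 h, when sampling stopped and the animals were discontinued.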

Rattus norvegicus [9] = experiment: Toxicity in MDR1A knockout Sprague-Dawley rat assessed as stupor at 10 mg/kg, po after 4 hrs; type: organism-based; design: dose 10 mg/kg, route oral; details: in vivo; summary of the method: as §2
[10] = Half life in wild-type Sprague-Dawley rat at 10 mg/kg, po by LC-MS/MS analysis; type: ADME, organism-based; design: dose 10 mg/kg, route oral; details: in vivo; summary of the method: as §1
in vivo [11] = details: Sprague-Dawley, rat, plasma, po, 10 mg/kg; remark: listed apart in the source
[12] = Oral bioavailability in MRP2 knockout Sprague-Dawley rat at 10 mg/kg by LC-MS/MS analysis; type: ADME, organism-based; details: in vivo; summary of the method: as §1
[13] = Cmax in wild-type Sprague-Dawley rat at 10 mg/kg, po by LC-MS/MS analysis; type: ADME, organism-based; design: dose 10 mg/kg, route oral; details: in vivo; summary of the method: as §1
[14] = Tmax in wild-type Sprague-Dawley rat at 10 mg/kg, po by LC-MS/MS analysis; type: ADME, organism-based; design: dose 10 mg/kg, route oral; details: in vivo; summary of the method: as §1
[15] = Half life in MRP2 knockout Sprague-Dawley rat at 1 mg/kg, iv by LC-MS/MS analysis; type: ADME, organism-based; design: dose 1 mg/kg, route intravenous; details: in vivo
Summary of the method: as §1, with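 “HCl).” for “HCl). Arterial plasma sampled to 24 h (Mdr1a oral arm to 4 h).”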

in vivo [16] = details: Sprague-Dawley, rat, po, 10 mg/kg
[17] = Cmax in MRP2 knockout Sprague-Dawley rat at 10 mg/kg, po by LC-MS/MS analysis; type: ADME, organism-based; design: dose 10 mg/kg, route oral; details: in vivo; summary of the method: as §1
[18] = Tmax in BCRP knockout Sprague-Dawley rat at 10 mg/kg, po by LC-MS/MS analysis; type: ADME, organism-based; design: dose 10 mg/kg, route oral; details: in vivo; summary of the method: as §1
Rattus norvegicus [19] = experiment: Toxicity in MDR1A knockout Sprague-Dawley rat assessed as mortality at 10 mg/kg, po after 4 hrs; type: organism-based; design: dose 10 mg/kg, route oral; details: in vivo; summary of the method: as §2
[20] = Cmax in MDR1A knockout Sprague-Dawley rat at 10 mg/kg, po by LC-MS/MS analysis; type: ADME, organism-based; design: dose 10 mg/kg, route oral; details: in vivo; summary of the method: as §1
Rattus norvegicus [21] = experiment: Toxicity in MDR1A knockout Sprague-Dawley rat assessed as shallow breathing at 10 mg/kg, po after 1 to 2 hrs; type: organism-based; design: dose 10 mg/kg, route oral; details: in vivo; summary of the method: as §2
[22] = Cmax in BCRP knockout Sprague-Dawley rat at 10 mg/kg, po by LC-MS/MS analysis; type: ADME, organism-based; design: dose 10 mg/kg, route oral; details: in vivo; summary of the method: as §1
[23] = AUC (infinity) in BCRP knockout Sprague-Dawley rat at 1 mg/kg, iv by LC-MS/MS analysis; type: ADME, organism-based; design: time infinity, dose 1 mg/kg, route intravenous; details: plasma
[24] = Half life in MDR1A knockout Sprague-Dawley rat at 1 mg/kg, iv by LC-MS/MS analysis; type: ADME, organism-based; design: dose 1 mg/kg, route intravenous; details: in vivo; summary of the method: as §1
[25] = AUC (infinity) in MDR1A knockout Sprague-Dawley rat at 1 mg/kg, iv by LC-MS/MS analysis; type: ADME, organism-based; design: time infinity, dose 1 mg/kg, route intravenous; details: plasma
[26] = AUC (infinity) in MRP2 knockout Sprague-Dawley rat at 1 mg/kg, iv by LC-MS/MS analysis; type: ADME, organism-based, Plasma; design: time infinity, dose 1 mg/kg, route intravenous; details: Sprague-Dawley, plasma
Rattus norvegicus [27] = experiment: Toxicity in MDR1A knockout Sprague-Dawley rat assessed as eye protrusion at 10 mg/kg, po after 1 to 2 hrs; type: organism-based; design: dose 10 mg/kg, route oral; details: in vivo; summary of the method: as §2
Rattus norvegicus [28] = experiment: Toxicity in MDR1A knockout Sprague-Dawley rat assessed as lethargic behavior at 1 mg/kg, iv; type: organism-based; design: dose 1 mg/kg, route intravenous; details: in vivo
[29] = Tmax in MRP2 knockout Sprague-Dawley rat at 10 mg/kg, po by LC-MS/MS analysis; type: ADME, organism-based; design: dose 10 mg/kg, route oral; details: in vivo; summary of the method: as §1
[30] = Volume of distribution at steady state in wild-type Sprague-Dawley rat at 1 mg/kg, iv by LC-MS/MS analysis; type: ADME, organism-based; design: dose 1 mg/kg, route intravenous; details: in vivo, read-out: Vdss; summary of the method: as §1
Rattus norvegicus [31] = experiment: Toxicity in MDR1A knockout Sprague-Dawley rat assessed as hypoactive behavior at 10 mg/kg, po after 1 to 2 hrs; type: organism-based; design: dose 10 mg/kg, route oral; details: in vivo; summary of the method: as §2
[32] = Volume of distribution at steady state in MRP2 knockout Sprague-Dawley rat at 1 mg/kg, iv by LC-MS/MS analysis; type: ADME, organism-based; design: dose 1 mg/kg, route intravenous; details: in vivo, read-out: Vdss; summary of the method: as §1
[33] = AUC (infinity) in wild-type Sprague-Dawley rat at 1 mg/kg, iv by LC-MS/MS analysis; type: ADME, organism-based; design: time infinity, dose 1 mg/kg, route intravenous; details: plasma
[34] = Volume of distribution at steady state in BCRP knockout Sprague-Dawley rat at 1 mg/kg, iv by LC-MS/MS analysis; type: ADME, organism-based; design: dose 1 mg/kg, route intravenous; details: in vivo, read-out: Vdss; summary of the method: as §1
in vivo [35] = details: Sprague-Dawley, rat, po, 10 mg/kg; remark: listed apart in the source
[36] = Tmax in MDR1A knockout Sprague-Dawley rat at 10 mg/kg, po by LC-MS/MS analysis; type: ADME, organism-based; design: dose 10 mg/kg, route oral; details: in vivo; summary of the method: as §1
[37] = Half life in BCRP knockout Sprague-Dawley rat at 1 mg/kg, iv by LC-MS/MS analysis; type: ADME, organism-based; design: dose 1 mg/kg, route intravenous; details: in vivo; summary of the method: as §1
[38] = Oral bioavailability in wild-type Sprague-Dawley rat at 10 mg/kg by LC-MS/MS analysis; type: ADME, organism-based; details: in vivo; summary of the method: as §1
[39] = Half life in BCRP knockout Sprague-Dawley rat at 10 mg/kg, po by LC-MS/MS analysis; type: ADME, organism-based; design: dose 10 mg/kg, route oral; details: in vivo; summary of the method: as §1

## CN(C)C(=O)C(CCN1CCC(O)(c2ccc(Cl)cc2)CC1)(c1ccccc1)c1ccccc1 [LOPERAMIDE]
[1]
  bioavailability: 40%
[2]
  bioavailability: 34%
[3]
  half-life: 780 min
[4]
  Vd: 7.9 L/kg
In vivo [5]
  AUC(0-inf): 806 ng·h/mL
[6]
  half-life: 60 min
In vivo [7]
  AUC(0-inf): 1020 ng·h/mL
Rattus norvegicus [8]
  Activity: Toxic
Rattus norvegicus [9]
  Activity: Toxic
[10]
  half-life: 780 min
In vivo [11]
  AUC(0-inf): 980 ng·h/mL
[12]
  bioavailability: 60%
[13]
  Cmax: 90 ng/mL
[14]
  Tmax: 18 min
[15]
  half-life: 66 min
In vivo [16]
  AUC(0-t) at 4 h: 651 ng·h/mL
[17]
  Cmax: 60 ng/mL
[18]
  Tmax: 42 min
Rattus norvegicus [19]
  Activity: Toxic
[20]
  Cmax: 226 ng/mL
Rattus norvegicus [21]
  Activity: Toxic
[22]
  Cmax: 69 ng/mL
[23]
  AUC(0-inf): 161 ng·h/mL
[24]
  half-life: 90 min
[25]
  AUC(0-inf): 243 ng·h/mL
[26]
  AUC(0-inf): 122 ng·h/mL
Rattus norvegicus [27]
  Activity: Toxic
Rattus norvegicus [28]
  Activity: Toxic
[29]
  Tmax: 24 min
[30]
  Vd: 9 L/kg
Rattus norvegicus [31]
  Activity: Toxic
[32]
  Vd: 21.2 L/kg
[33]
  AUC(0-inf): 131 ng·h/mL
[34]
  Vd: 11.5 L/kg
In vivo [35]
  AUC(0-t) at 4 h: 184 ng·h/mL
[36]
  Tmax: 48 min
[37]
  half-life: 90 min
[38]
  bioavailability: 16%
[39]
  half-life: 900 min

Source: ChEMBL document CHEMBL3526049 (Drug Metab Dispos, 2012)
